Data taken from ChEMBL document CHEMBL4689842, “EUbOPEN Chemogenomics Library wave 1” (2021).

System: Fibroblast
Assay: Multiplex assay against human fibroblast
Type: toxicity, cell-based
Summary of the method: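 Four dyes were applied at seeding to live cells: Hoechst33342, BioTracker Green Microtubule Cytoskeleton Dye, MitoTracker Red and Annexin V Alexa Fluor 680. Imaging after compound addition used a CQ1 microscope at 37°C and 5% CO2. CellPathfinder machine-learning gating then sorted cells into Hoechst high-intensity objects or normal cells, normal cells into healthy, pyknosed or fragmented nuclei, and pyknosed cells into mitotic or apoptotic, with tubulin, mitochondrial-mass and membrane-permeability phenotypes given as per cents of healthy-nucleus cells.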

[1] = 12 h, 1 µM, compound concentration 1 uM, replicate 1
[2] = 12 h, 1 µM, compound concentration 1 uM, replicate 2
[3] = 12 h, 10 µM, compound concentration 10 uM, replicate 1
[4] = 12 h, 10 µM, compound concentration 10 uM, replicate 2
[5] = 24 h, 1 µM, compound concentration 1 uM, replicate 1
[6] = 24 h, 1 µM, compound concentration 1 uM, replicate 2
[7] = 24 h, 10 µM, compound concentration 10 uM, replicate 1
[8] = 24 h, 10 µM, compound concentration 10 uM, replicate 2
[9] = 48 h, 1 µM, compound concentration 1 uM, replicate 1
[10] = 48 h, 1 µM, compound concentration 1 uM, replicate 2
[11] = 48 h, 10 µM, compound concentration 10 uM, replicate 1
[12] = 48 h, 10 µM, compound concentration 10 uM, replicate 2

SMILES: CCOc1cc(N2CCC(O)CC2)ccc1Nc1ncc2c(n1)N(C1CCCC1)CCC(=O)N2C
- Population Apoptotic (%) [1]: 64%
- Population Fragmented Nuclei (%) [1]: 25%
- Population Healthy Nuclei (%) [1]: 58%
- Population Hoechst High Intensity Objects (%) [1]: 12%
- Population Membrane Permeable-Phenotype (%) [1]: 8%
- Population Mitochondria Different-Phenotype (%) [1]: 7%
- Population Mitotic Cells (%) [1]: 35%
- Population Normal (%) [1]: 87%
- Population Pyknosed Nuclei (%) [1]: 16%
- Population Tubulin-Different-Phenotype (%) [1]: 11%
- Total Cell Count [1]: 197
- Population Apoptotic (%) [2]: 0%
- Population Fragmented Nuclei (%) [2]: 46%
- Population Healthy Nuclei (%) [2]: 48%
- Population Hoechst High Intensity Objects (%) [2]: 33%
- Population Membrane Permeable-Phenotype (%) [2]: 17%
- Population Mitochondria Different-Phenotype (%) [2]: 17%
- Population Mitotic Cells (%) [2]: 100%
- Population Normal (%) [2]: 66%
- Population Pyknosed Nuclei (%) [2]: 4%
- Population Tubulin-Different-Phenotype (%) [2]: 39%
- Total Cell Count [2]: 71
- Population Apoptotic (%) [3]: 84%
- Population Fragmented Nuclei (%) [3]: 23%
- Population Healthy Nuclei (%) [3]: 58%
- Population Hoechst High Intensity Objects (%) [3]: 14%
- Population Membrane Permeable-Phenotype (%) [3]: 8%
- Population Mitochondria Different-Phenotype (%) [3]: 2%
- Population Mitotic Cells (%) [3]: 15%
- Population Normal (%) [3]: 85%
- Population Pyknosed Nuclei (%) [3]: 17%
- Population Tubulin-Different-Phenotype (%) [3]: 1%
- Total Cell Count [3]: 291
- Population Apoptotic (%) [4]: 37%
- Population Fragmented Nuclei (%) [4]: 50%
- Population Healthy Nuclei (%) [4]: 36%
- Population Hoechst High Intensity Objects (%) [4]: 29%
- Population Membrane Permeable-Phenotype (%) [4]: 27%
- Population Mitochondria Different-Phenotype (%) [4]: 4%
- Population Mitotic Cells (%) [4]: 62%
- Population Normal (%) [4]: 70%
- Population Pyknosed Nuclei (%) [4]: 13%
- Population Tubulin-Different-Phenotype (%) [4]: 18%
- Population Apoptotic (%) [5]: 72%
- Population Fragmented Nuclei (%) [5]: 27%
- Population Healthy Nuclei (%) [5]: 56%
- Population Hoechst High Intensity Objects (%) [5]: 12%
- Population Membrane Permeable-Phenotype (%) [5]: 6%
- Population Mitochondria Different-Phenotype (%) [5]: 6%
- Population Mitotic Cells (%) [5]: 27%
- Population Normal (%) [5]: 87%
- Population Pyknosed Nuclei (%) [5]: 15%
- Population Tubulin-Different-Phenotype (%) [5]: 7%
- Total Cell Count [5]: 211
- Population Apoptotic (%) [6]: 66%
- Population Fragmented Nuclei (%) [6]: 57%
- Population Healthy Nuclei (%) [6]: 35%
- Population Hoechst High Intensity Objects (%) [6]: 40%
- Population Membrane Permeable-Phenotype (%) [6]: 26%
- Population Mitochondria Different-Phenotype (%) [6]: 20%
- Population Mitotic Cells (%) [6]: 33%
- Population Normal (%) [6]: 59%
- Population Pyknosed Nuclei (%) [6]: 7%
- Population Tubulin-Different-Phenotype (%) [6]: 26%
- Total Cell Count [6]: 71
- Population Apoptotic (%) [7]: 67%
- Population Fragmented Nuclei (%) [7]: 17%
- Population Healthy Nuclei (%) [7]: 62%
- Population Hoechst High Intensity Objects (%) [7]: 19%
- Population Membrane Permeable-Phenotype (%) [7]: 5%
- Population Mitochondria Different-Phenotype (%) [7]: 1%
- Population Mitotic Cells (%) [7]: 32%
- Population Normal (%) [7]: 80%
- Population Pyknosed Nuclei (%) [7]: 19%
- Population Tubulin-Different-Phenotype (%) [7]: 1%
- Total Cell Count [7]: 308
- Population Apoptotic (%) [8]: 60%
- Population Fragmented Nuclei (%) [8]: 40%
- Population Healthy Nuclei (%) [8]: 50%
- Population Hoechst High Intensity Objects (%) [8]: 28%
- Population Membrane Permeable-Phenotype (%) [8]: 18%
- Population Mitochondria Different-Phenotype (%) [8]: 3%
- Population Mitotic Cells (%) [8]: 40%
- Population Normal (%) [8]: 72%
- Population Pyknosed Nuclei (%) [8]: 9%
- Population Tubulin-Different-Phenotype (%) [8]: 14%
- Total Cell Count [8]: 75

SMILES: Cl.Cl.Nc1ncnc2c1c(-c1cccc(OCc3ccccc3)c1)cn2[C@H]1C[C@@H](CN2CCC2)C1
- Population Apoptotic (%) [1]: 70%
- Population Fragmented Nuclei (%) [1]: 31%
- Population Healthy Nuclei (%) [1]: 48%
- Population Hoechst High Intensity Objects (%) [1]: 22%
- Population Membrane Permeable-Phenotype (%) [1]: 21%
- Population Mitochondria Different-Phenotype (%) [1]: 9%
- Population Mitotic Cells (%) [1]: 29%
- Population Normal (%) [1]: 77%
- Population Pyknosed Nuclei (%) [1]: 20%
- Population Tubulin-Different-Phenotype (%) [1]: 53%
- Total Cell Count [1]: 109
- Population Apoptotic (%) [2]: 29%
- Population Fragmented Nuclei (%) [2]: 11%
- Population Healthy Nuclei (%) [2]: 67%
- Population Hoechst High Intensity Objects (%) [2]: 6%
- Population Membrane Permeable-Phenotype (%) [2]: 3%
- Population Mitochondria Different-Phenotype (%) [2]: 71%
- Population Mitotic Cells (%) [2]: 70%
- Population Normal (%) [2]: 93%
- Population Tubulin-Different-Phenotype (%) [2]: 52%
- Total Cell Count [2]: 55
- Population Apoptotic (%) [3]: 60%
- Population Fragmented Nuclei (%) [3]: 24%
- Population Healthy Nuclei (%) [3]: 39%
- Population Hoechst High Intensity Objects (%) [3]: 38%
- Population Membrane Permeable-Phenotype (%) [3]: 9%
- Population Mitochondria Different-Phenotype (%) [3]: 50%
- Population Mitotic Cells (%) [3]: 40%
- Population Normal (%) [3]: 61%
- Population Pyknosed Nuclei (%) [3]: 36%
- Population Tubulin-Different-Phenotype (%) [3]: 77%
- Total Cell Count [3]: 222
- Population Apoptotic (%) [4]: 85%
- Population Fragmented Nuclei (%) [4]: 22%
- Population Healthy Nuclei (%) [4]: 47%
- Population Hoechst High Intensity Objects (%) [4]: 8%
- Population Membrane Permeable-Phenotype (%) [4]: 77%
- Population Mitochondria Different-Phenotype (%) [4]: 97%
- Population Mitotic Cells (%) [4]: 14%
- Population Normal (%) [4]: 91%
- Population Pyknosed Nuclei (%) [4]: 29%
- Population Tubulin-Different-Phenotype (%) [4]: 97%
- Total Cell Count [4]: 90
- Population Apoptotic (%) [5]: 53%
- Population Fragmented Nuclei (%) [5]: 29%
- Population Healthy Nuclei (%) [5]: 57%
- Population Hoechst High Intensity Objects (%) [5]: 26%
- Population Membrane Permeable-Phenotype (%) [5]: 18%
- Population Mitochondria Different-Phenotype (%) [5]: 3%
- Population Mitotic Cells (%) [5]: 46%
- Population Normal (%) [5]: 73%
- Population Pyknosed Nuclei (%) [5]: 12%
- Population Tubulin-Different-Phenotype (%) [5]: 53%
- Total Cell Count [5]: 141
- Population Apoptotic (%) [6]: 28%
- Population Fragmented Nuclei (%) [6]: 13%
- Population Healthy Nuclei (%) [6]: 64%
- Population Hoechst High Intensity Objects (%) [6]: 6%
- Population Membrane Permeable-Phenotype (%) [6]: 4%
- Population Mitochondria Different-Phenotype (%) [6]: 68%
- Population Mitotic Cells (%) [6]: 71%
- Population Normal (%) [6]: 93%
- Population Pyknosed Nuclei (%) [6]: 21%
- Population Tubulin-Different-Phenotype (%) [6]: 39%
- Total Cell Count [6]: 50
- Population Apoptotic (%) [7]: 84%
- Population Fragmented Nuclei (%) [7]: 18%
- Population Healthy Nuclei (%) [7]: 40%
- Population Hoechst High Intensity Objects (%) [7]: 48%
- Population Membrane Permeable-Phenotype (%) [7]: 5%
- Population Mitochondria Different-Phenotype (%) [7]: 59%
- Population Mitotic Cells (%) [7]: 15%
- Population Normal (%) [7]: 51%
- Population Pyknosed Nuclei (%) [7]: 41%
- Population Tubulin-Different-Phenotype (%) [7]: 67%
- Total Cell Count [7]: 178
- Population Apoptotic (%) [8]: 92%
- Population Fragmented Nuclei (%) [8]: 21%
- Population Healthy Nuclei (%) [8]: 35%
- Population Hoechst High Intensity Objects (%) [8]: 9%
- Population Membrane Permeable-Phenotype (%) [8]: 93%
- Population Mitochondria Different-Phenotype (%) [8]: 96%
- Population Mitotic Cells (%) [8]: 7%
- Population Normal (%) [8]: 90%
- Population Pyknosed Nuclei (%) [8]: 42%
- Population Tubulin-Different-Phenotype (%) [8]: 96%
- Total Cell Count [8]: 104
- Population Apoptotic (%) [9]: 83%
- Population Fragmented Nuclei (%) [9]: 36%
- Population Healthy Nuclei (%) [9]: 56%
- Population Hoechst High Intensity Objects (%) [9]: 28%
- Population Membrane Permeable-Phenotype (%) [9]: 12%
- Population Mitotic Cells (%) [9]: 16%
- Population Normal (%) [9]: 71%
- Population Pyknosed Nuclei (%) [9]: 6%
- Population Tubulin-Different-Phenotype (%) [9]: 33%
- Total Cell Count [9]: 132
- Population Apoptotic (%) [10]: 50%
- Population Fragmented Nuclei (%) [10]: 32%
- Population Healthy Nuclei (%) [10]: 65%
- Population Hoechst High Intensity Objects (%) [10]: 22%
- Population Membrane Permeable-Phenotype (%) [10]: 9%
- Population Mitochondria Different-Phenotype (%) [10]: 5%
- Population Mitotic Cells (%) [10]: 50%
- Population Normal (%) [10]: 77%
- Population Pyknosed Nuclei (%) [10]: 1%
- Population Tubulin-Different-Phenotype (%) [10]: 54%
- Total Cell Count [10]: 145
- Population Apoptotic (%) [11]: 94%
- Population Fragmented Nuclei (%) [11]: 34%
- Population Healthy Nuclei (%) [11]: 25%
- Population Hoechst High Intensity Objects (%) [11]: 32%
- Population Membrane Permeable-Phenotype (%) [11]: 0%
- Population Mitochondria Different-Phenotype (%) [11]: 79%
- Population Mitotic Cells (%) [11]: 5%
- Population Normal (%) [11]: 67%
- Population Pyknosed Nuclei (%) [11]: 40%
- Population Tubulin-Different-Phenotype (%) [11]: 79%
- Total Cell Count [11]: 139
- Population Apoptotic (%) [12]: 81%
- Population Fragmented Nuclei (%) [12]: 14%
- Population Healthy Nuclei (%) [12]: 34%
- Population Hoechst High Intensity Objects (%) [12]: 47%
- Population Membrane Permeable-Phenotype (%) [12]: 9%
- Population Mitochondria Different-Phenotype (%) [12]: 68%
- Population Mitotic Cells (%) [12]: 18%
- Population Normal (%) [12]: 52%
- Population Pyknosed Nuclei (%) [12]: 51%
- Population Tubulin-Different-Phenotype (%) [12]: 63%
- Total Cell Count [12]: 122
